Columns and labels:
Format in all cases: functional
MCF7 [1] = assay: Induction of apoptosis in human MCF7 cells assessed as late apoptotic cells at 50 uM after 6 hrs by Annexin V-FITC/propidium iodide staining-based flow cytometric analysis (reference value: 4.7%)
Procedure, shortened: (§1)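 Log-phase cells seeded in 6-well plates and treated after adhesion; incubated in cycles of 6 h on/6 h off up to 48 h. Collected after PBS washes and trypsin, resuspended in Ca2+-enriched binding buffer. Stained with annexin V (1 µg/mL) plus PI (0.5 µg/mL) 15 min in the dark at room temperature. 10,000 events, FL1 vs FL2. At least three repeats.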

MCF7 [2] = assay: Induction of apoptosis in human MCF7 cells assessed as viable cells at 10 uM after 48 hrs by Annexin V-FITC/propidium iodide staining-based flow cytometric analysis (reference value: 87.9%); conditions: MCF7, 48 h, read-out: Activity
MCF7 [3] = assay: Induction of apoptosis in human MCF7 cells assessed as late apoptotic cells at 1 uM after 6 hrs by Annexin V-FITC/propidium iodide staining-based flow cytometric analysis (reference value: 4.7%); procedure, shortened: as §1
MCF7 [4] = assay: Induction of apoptosis in human MCF7 cells assessed as viable cells at 1 uM after 48 hrs by Annexin V-FITC/propidium iodide staining-based flow cytometric analysis (reference value: 87.9%); conditions: MCF7, 48 h, read-out: Activity
MCF7 [5] = assay: Induction of apoptosis in human MCF7 cells assessed as viable cells at 50 uM after 24 hrs by Annexin V-FITC/propidium iodide staining-based flow cytometric analysis (reference value: 92.1%); conditions: MCF7, 24 h, read-out: Activity
MCF7 [6] = assay: Induction of apoptosis in human MCF7 cells assessed as late apoptotic cells at 5 uM after 24 hrs by Annexin V-FITC/propidium iodide staining-based flow cytometric analysis (reference value: 5.6%); procedure, shortened: as §1
MCF7 [7] = assay: Induction of apoptosis in human MCF7 cells assessed as necrotic cells at 5 uM after 24 hrs by Annexin V-FITC/propidium iodide staining-based flow cytometric analysis (reference value: 0.1%)
MCF7 [8] = assay: Induction of apoptosis in human MCF7 cells assessed as necrotic cells at 50 uM after 24 hrs by Annexin V-FITC/propidium iodide staining-based flow cytometric analysis (reference value: 0.2%)
MCF7 [9] = assay: Induction of apoptosis in human MCF7 cells assessed as late apoptotic cells at 5 uM after 6 hrs by Annexin V-FITC/propidium iodide staining-based flow cytometric analysis (reference value: 4.7%); procedure, shortened: as §1
MCF7 [10] = assay: Induction of apoptosis in human MCF7 cells assessed as early apoptotic cells at 5 uM after 6 hrs by Annexin V-FITC/propidium iodide staining-based flow cytometric analysis (reference value: 2%); procedure, shortened: as §1
MCF7 [11] = assay: Induction of apoptosis in human MCF7 cells assessed as late apoptotic cells at 25 uM after 6 hrs by Annexin V-FITC/propidium iodide staining-based flow cytometric analysis (reference value: 4.7%); procedure, shortened: as §1
MCF7 [12] = assay: Induction of apoptosis in human MCF7 cells assessed as late apoptotic cells at 10 uM after 48 hrs by Annexin V-FITC/propidium iodide staining-based flow cytometric analysis (reference value: 2.8%); procedure, shortened: as §1
MCF7 [13] = assay: Induction of apoptosis in human MCF7 cells assessed as necrotic cells at 1 uM after 24 hrs by Annexin V-FITC/propidium iodide staining-based flow cytometric analysis (reference value: 0.2%)
MCF7 [14] = assay: Induction of apoptosis in human MCF7 cells assessed as late apoptotic cells at 5 uM after 48 hrs by Annexin V-FITC/propidium iodide staining-based flow cytometric analysis (reference value: 2.8%); procedure, shortened: as §1
MCF7 [15] = assay: Induction of apoptosis in human MCF7 cells assessed as viable cells at 10 uM after 6 hrs by Annexin V-FITC/propidium iodide staining-based flow cytometric analysis (reference value: 92.8%); conditions: MCF7, 6 h, read-out: Activity
MCF7 [16] = assay: Induction of apoptosis in human MCF7 cells assessed as late apoptotic cells at 1 uM after 24 hrs by Annexin V-FITC/propidium iodide staining-based flow cytometric analysis (reference value: 5.6%); procedure, shortened: as §1
MCF7 [17] = assay: Induction of apoptosis in human MCF7 cells assessed as late apoptotic cells at 10 uM after 6 hrs by Annexin V-FITC/propidium iodide staining-based flow cytometric analysis (reference value: 4.7%); procedure, shortened: as §1
MCF7 [18] = assay: Induction of apoptosis in human MCF7 cells assessed as necrotic cells at 5 uM after 24 hrs by Annexin V-FITC/propidium iodide staining-based flow cytometric analysis (reference value: 0.2%)
MCF7 [19] = assay: Antitumor activity against human MCF7 cells xenografted in BALB/c nude mouse assessed as tumor weight at 40 mg/kg administered for a week
Procedure, shortened: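 Male BALB/c nude mice, 4 weeks old, 15-20 g. Log-phase MCF-7 cells in DMEM, 0.1 mL of 1×10^6 cells/mL, injected subcutaneously into the hind leg. Calipers twice weekly; at about 90 mm3, groups of 5. Vehicle was isotonic saline plus 0.005% DMSO. Injected at 40 mg/kg for a week; tumour volume recorded daily.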

MCF7 [20] = assay: Induction of apoptosis in human MCF7 cells assessed as viable cells at 1 uM after 24 hrs by Annexin V-FITC/propidium iodide staining-based flow cytometric analysis (reference value: 92.1%); conditions: MCF7, 24 h, read-out: Activity
MCF7 [21] = assay: Induction of apoptosis in human MCF7 cells assessed as viable cells at 10 uM after 24 hrs by Annexin V-FITC/propidium iodide staining-based flow cytometric analysis (reference value: 92.1%); conditions: MCF7, 24 h, read-out: Activity
MCF7 [22] = assay: Induction of apoptosis in human MCF7 cells assessed as viable cells at 25 uM after 24 hrs by Annexin V-FITC/propidium iodide staining-based flow cytometric analysis (reference value: 92.1%); conditions: MCF7, 24 h, read-out: Activity
MCF7 [23] = assay: Induction of apoptosis in human MCF7 cells assessed as necrotic cells at 1 uM after 6 hrs by Annexin V-FITC/propidium iodide staining-based flow cytometric analysis (reference value: 0.5%)
MCF7 [24] = assay: Induction of apoptosis in human MCF7 cells assessed as viable cells at 25 uM after 48 hrs by Annexin V-FITC/propidium iodide staining-based flow cytometric analysis (reference value: 87.9%); conditions: MCF7, 48 h, read-out: Activity
MCF7 [25] = assay: Induction of apoptosis in human MCF7 cells assessed as early apoptotic cells at 10 uM after 48 hrs by Annexin V-FITC/propidium iodide staining-based flow cytometric analysis (reference value: 9.1%); procedure, shortened: as §1
MCF7 [26] = assay: Induction of apoptosis in human MCF7 cells assessed as early apoptotic cells at 10 uM after 6 hrs by Annexin V-FITC/propidium iodide staining-based flow cytometric analysis (reference value: 2%); procedure, shortened: as §1
MCF7 [27] = assay: Induction of apoptosis in human MCF7 cells assessed as viable cells at 50 uM after 6 hrs by Annexin V-FITC/propidium iodide staining-based flow cytometric analysis (reference value: 92.8%); conditions: MCF7, 6 h, read-out: Activity
MCF7 [28] = assay: Induction of apoptosis in human MCF7 cells assessed as late apoptotic cells at 25 uM after 24 hrs by Annexin V-FITC/propidium iodide staining-based flow cytometric analysis (reference value: 5.6%); procedure, shortened: as §1
MCF7 [29] = assay: Induction of apoptosis in human MCF7 cells assessed as necrotic cells at 5 uM after 6 hrs by Annexin V-FITC/propidium iodide staining-based flow cytometric analysis (reference value: 0.5%)

`COc1cc([C@@H]2c3cc4c(cc3[C@@H](O[C@@H]3O[C@@H]5CO[C@@H](C)O[C@H]5[C@H](O)[C@H]3O)[C@H]3COC(=O)[C@H]23)OCO4)cc(OC)c1O` [ETOPOSIDE] was tested, and the Activity (MCF7 [1]) was 4.6%, the viability at 10 µM (MCF7 [2]) was 20.7% and the Activity (MCF7 [3]) was 7.1%. For the same compound, the viability at 1 µM (MCF7 [4]) was 79.1%, the viability at 50 µM (MCF7 [5]) was 73.9% and the Activity (MCF7 [6]) was 8.4%. For the same compound, the Activity (MCF7 [7]) was 1.2%, the Activity (MCF7 [8]) was 1% and the Activity (MCF7 [9]) was 7.6%. For the same compound, the Activity (MCF7 [10]) was 2%, the Activity (MCF7 [11]) was 6.7% and the Activity (MCF7 [12]) was 17.5%. The Activity (MCF7 [13]) was 0.2%, the Activity (MCF7 [14]) was 15.1% and the viability at 10 µM (MCF7 [15]) was 87.7%. The Activity (MCF7 [16]) was 6.8%, the Activity (MCF7 [17]) was 9.1% and the Activity (MCF7 [18]) was 0.6%. It also gave an Activity (MCF7 [19]) of 0.834 g, a viability at 1 µM (MCF7 [20]) of 90.7% and a viability at 10 µM (MCF7 [21]) of 73.9%. It also gave a viability at 25 µM (MCF7 [22]) of 81.1%, an Activity (MCF7 [23]) of 0.5% and a viability at 25 µM (MCF7 [24]) of 25.7%. The Activity (MCF7 [25]) was 60.5%, the Activity (MCF7 [26]) was 2.2% and the viability at 50 µM (MCF7 [27]) was 91.6%. The Activity (MCF7 [28]) was 7.7% and the Activity (MCF7 [29]) was 0.6%.
